Experimental findings from ChEMBL document CHEMBL1944519 (Bioorg Med Chem, 2012) are described below.

Structures are written as SMILES.

The target in one test is T1, Steryl-sulfatase (Homo sapiens, UniProt P08842).
T1 sequence (P08842 whole entry): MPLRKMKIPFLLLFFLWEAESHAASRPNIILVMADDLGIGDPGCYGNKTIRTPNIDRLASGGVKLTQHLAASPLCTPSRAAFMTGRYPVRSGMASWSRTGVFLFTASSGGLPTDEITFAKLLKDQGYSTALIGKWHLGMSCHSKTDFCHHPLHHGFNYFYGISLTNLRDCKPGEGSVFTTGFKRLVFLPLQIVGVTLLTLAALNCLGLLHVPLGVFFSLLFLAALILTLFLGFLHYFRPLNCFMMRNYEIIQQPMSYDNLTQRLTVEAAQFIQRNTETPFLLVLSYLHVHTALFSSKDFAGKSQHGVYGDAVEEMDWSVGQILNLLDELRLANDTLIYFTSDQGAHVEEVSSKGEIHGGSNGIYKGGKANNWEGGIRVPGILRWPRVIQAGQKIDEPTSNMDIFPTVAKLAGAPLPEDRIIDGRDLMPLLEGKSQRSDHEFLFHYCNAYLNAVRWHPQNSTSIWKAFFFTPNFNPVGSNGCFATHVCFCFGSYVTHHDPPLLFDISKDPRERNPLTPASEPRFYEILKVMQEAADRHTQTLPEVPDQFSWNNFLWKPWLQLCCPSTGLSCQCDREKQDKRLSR
Description: Inhibition of steroid sulfatase using 4-methylumbelliferyl sulfate as substrate after 10 mins by spectrofluorimeter plate reader. Put shortly: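 Human placental STS, purified, used at 10 nM final with 200 μM 4-MUS (Km level). Assay buffer 0.1 M Tris-HCl pH 7.0, 0.01% Triton X-100, 5% DMSO, 25 °C. Inhibitor dilutions in DMSO/Tris (1:1), enzyme added last. 4-MU release read by fluorescence (ex 360, em 460) over 10 min, in triplicate. IC50 from percent activity vs log[I], fitted with a slope-factor equation plus background term.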
Usually IC50 stands for the midpoint of a concentration-inhibition curve. A higher IC50 goes with lower potency. In the case of `Cc1ccc(CS(=O)(=O)N[C@H]2CC[C@H]3[C@@H]4CCc5cc(O)ccc5[C@H]4CC[C@]23C)cc1`, the IC50 was determined as 261 nM.

`C[C@]12CC[C@@H]3c4ccc(O)cc4CC[C@H]3[C@@H]1CC[C@@H]2NS(=O)(=O)c1cccc(C#N)c1`: the IC50 was found to be 137 nM.

As to `C[C@]12CC[C@@H]3c4ccc(O)cc4CC[C@H]3[C@@H]1CC[C@@H]2NS(=O)(=O)c1cccc(Cl)c1`, the IC50 was found to be 67 nM.

For `C[C@]12CC[C@@H]3c4ccc(O)cc4CC[C@H]3[C@@H]1CC[C@@H]2NS(=O)(=O)c1ccccc1`, the IC50 stood at 343 nM.

As for `C[C@]12CC[C@@H]3c4ccc(O)cc4CC[C@H]3[C@@H]1CC[C@@H]2NS(=O)(=O)c1ccc(Oc2ccccc2)cc1`, the midpoint of inhibition, the IC50, lay at 39 nM.

`CC(C)c1ccc(S(=O)(=O)N[C@H]2CC[C@H]3[C@@H]4CCc5cc(O)ccc5[C@H]4CC[C@]23C)cc1` registered an IC50 of 62 nM.

For `C[C@]12CC[C@@H]3c4ccc(O)cc4CC[C@H]3[C@@H]1CC[C@@H]2NS(=O)(=O)c1ccc(Br)cc1`, half-maximal inhibition (IC50) required 190 nM.

Turning to `CC(C)(C)c1ccc(S(=O)(=O)N[C@H]2CC[C@H]3[C@@H]4CCc5cc(O)ccc5[C@H]4CC[C@]23C)cc1`, half-maximal inhibition (IC50) was put at 18 nM.

`CCCCCc1ccc(S(=O)(=O)N[C@H]2CC[C@H]3[C@@H]4CCc5cc(O)ccc5[C@H]4CC[C@]23C)cc1` gave an IC50 of 51 nM.

Turning to `CCCCc1ccc(S(=O)(=O)N[C@H]2CC[C@H]3[C@@H]4CCc5cc(O)ccc5[C@H]4CC[C@]23C)cc1`, half-maximal inhibition (IC50) required 26 nM.

As to `CCCc1ccc(S(=O)(=O)N[C@H]2CC[C@H]3[C@@H]4CCc5cc(O)ccc5[C@H]4CC[C@]23C)cc1`, 44 nM corresponded to half-maximal inhibition (IC50).

Compound `C[C@]12CC[C@@H]3c4ccc(O)cc4CC[C@H]3[C@@H]1CC[C@@H]2NS(=O)(=O)c1ccc(C(F)(F)F)cc1` registered an IC50 of 73 nM.

Take `C[C@]12CC[C@@H]3c4ccc(O)cc4CC[C@H]3[C@@H]1CC[C@@H]2NS(=O)(=O)c1ccc(Cl)cc1`: the IC50 amounted to 271 nM.

`COc1cccc(S(=O)(=O)N[C@H]2CC[C@H]3[C@@H]4CCc5cc(O)ccc5[C@H]4CC[C@]23C)c1` had an IC50 of 193 nM.

Compound `C[C@]12CC[C@@H]3c4ccc(O)cc4CC[C@H]3[C@@H]1CC[C@@H]2NS(=O)(=O)c1cccc(OC(F)(F)F)c1` had an IC50 of 74 nM.

Compound `C[C@]12CC[C@@H]3c4ccc(O)cc4CC[C@H]3[C@@H]1CC[C@@H]2NS(=O)(=O)c1cccc(C(F)(F)F)c1` displayed an IC50 of 23 nM.

As to `C[C@]12CC[C@@H]3c4ccc(O)cc4CC[C@H]3[C@@H]1CC[C@@]2(O)Cc1cccc(C(F)(F)F)c1`, half-maximal inhibition (IC50) was put at 126 nM.

The compound `Cc1ccc(S(=O)(=O)N[C@H]2CC[C@H]3[C@@H]4CCc5cc(O)ccc5[C@H]4CC[C@]23C)cc1` returned an IC50 of 207 nM.

Take `C[C@]12CC[C@@H]3c4ccc(O)cc4CC[C@H]3[C@@H]1CC[C@@H]2NS(=O)(=O)c1ccc2ccccc2c1`: the IC50 was 20 nM.

`C[C@]12CC[C@@H]3c4ccc(O)cc4CC[C@H]3[C@@H]1CC[C@@H]2NS(=O)(=O)Cc1ccccc1` had an IC50 of 364 nM.

The compound `C[C@]12CC[C@@H]3c4ccc(O)cc4CC[C@H]3[C@@H]1CC[C@@]2(O)Cc1ccc(-c2ccccc2)cc1` came in with an IC50 of 35 nM.

Compound `C[C@]12CC[C@@H]3c4ccc(O)cc4CC[C@H]3[C@@H]1CC[C@@]2(O)Cc1ccc2ccccc2c1` registered an IC50 of 120 nM.

`C[C@]12CC[C@@H]3c4ccc(O)cc4CC[C@H]3[C@@H]1CC[C@@H]2NS(=O)(=O)c1ccccc1Br`: the IC50 was determined as 493 nM.

`Cc1ccc(S(=O)(=O)N[C@@H]2CC[C@H]3[C@@H]4CCc5cc(O)ccc5[C@H]4CC[C@]23C)cc1`: the IC50 was found to be 341 nM.

Consider `Cc1cccc(S(=O)(=O)N[C@H]2CC[C@H]3[C@@H]4CCc5cc(O)ccc5[C@H]4CC[C@]23C)c1`, for which half-maximal inhibition (IC50) required 65 nM.

As to `C[C@]12CC[C@@H]3c4ccc(O)cc4CC[C@H]3[C@@H]1CC[C@@H]2NS(=O)(=O)c1ccc(F)cc1`, the IC50 worked out at 479 nM.

`C[C@]12CC[C@@H]3c4ccc(O)cc4CC[C@H]3[C@@H]1CC[C@@H]2NS(=O)(=O)c1ccc(-c2ccccc2)cc1` had an IC50 of 9 nM.

`Cc1ccc(S(=O)(=O)O[C@H]2CC[C@H]3[C@@H]4CCc5cc(O)ccc5[C@H]4CC[C@]23C)cc1` gave an IC50 of 293 nM.

`C[C@]12CC[C@@H]3c4ccc(O)cc4CC[C@H]3[C@@H]1CC[C@@H]2NS(=O)(=O)c1cccc(Br)c1` displayed an IC50 of 25 nM.

In turn, `C[C@]12CC[C@@H]3c4ccc(O)cc4CC[C@H]3[C@@H]1CC[C@@H]2NC(=O)c1cccc(C(F)(F)F)c1` came in with an IC50 of 749 nM.

For the compound `C[C@]12CC[C@@H]3c4ccc(O)cc4CC[C@H]3[C@@H]1CC[C@@H]2NS(=O)(=O)c1cccc(F)c1`, it took 112 nM to reach half-maximal inhibition (IC50).

`C[C@]12CC[C@@H]3c4ccc(O)cc4CC[C@H]3[C@@H]1CC[C@@H]2NS(=O)(=O)c1cccc([N+](=O)[O-])c1` yielded an IC50 of 90 nM.

A further test addresses T1, Steryl-sulfatase. Description: Mixed type inhibition of steroid sulfatase using 4-methylumbelliferyl sulfate as substrate by Lineweaver-Burk plot analysis. Put shortly: (§1)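 Kinetics used purified human placental STS at 10 nM final, 25 °C. Inhibitor was fixed at 75, 50 or 25 nM final (plus an inhibitor-free control) against 4-MUS from 83.3 to 500 μM final, in 0.1 M Tris-HCl pH 7.0. Initial rates (RFU/s) were measured by fluorescence in triplicate and plotted as Lineweaver–Burk. Slopes and intercepts were replotted with mixed-type equations to give Ki and αKi.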
The term Ki denotes the dissociation constant of the complex between target and ligand, obtained from inhibition or displacement. Low values mean higher affinity, high ones lower affinity. Turning to `C[C@]12CC[C@@H]3c4ccc(O)cc4CC[C@H]3[C@@H]1CC[C@@H]2NS(=O)(=O)c1cccc(Br)c1`, the Ki was found to be 23 nM.

The next test concerns the target T1, Steryl-sulfatase. Kind of test: Inhibition of steroid sulfatase using 4-methylumbelliferyl sulfate as substrate by Lineweaver-Burk plot analysis. Put shortly:
as §1
The compound `C[C@]12CC[C@@H]3c4ccc(O)cc4CC[C@H]3[C@@H]1CC[C@@H]2NS(=O)(=O)c1cccc(Br)c1` yielded a Ki of 23 nM.

The target of a further test is T2, Steryl-sulfatase (Homo sapiens) (UniProt P08842).
T2 sequence (whole entry): T1 sequence (P08842 whole entry)
Kind of test: Ratio of 17beta-3'-trifluoromethylbenzylest radiol IC50 to compound IC50 for steroid sulfatase.
In the case of `C[C@]12CC[C@@H]3c4ccc(O)cc4CC[C@H]3[C@@H]1CC[C@@H]2NS(=O)(=O)c1cccc(C(F)(F)F)c1`, the Ratio IC50 was determined as 6.
